pIC50: −log10 of the molar value. Active and inactive are the calls of the source. The calls are words filed in the database; no cut-off is given here.
What was measured:
Plasmodium falciparum [1] = test: Antimalarial activity against chloroquine-sensitive Plasmodium falciparum NF54 assessed as inhibition of schizont maturation at 100 ug/ml after 36-40 hrs relative to control; type: functional; set-up: scale not given: the % may be the effect or the level left
Procedure, shortened: (§1)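 NF-54 cultures were kept in RPMI 1640 with 25 mM HEPES, 1% bicarbonate and 0.5% ALBUMAX-II. Wells held 3% haematocrit in medium with 10% FBS, and compound was added from a 5 mg/mL DMSO stock diluted in medium. Duplicates were incubated at 37 °C in CO2 for 36–40 h. Rings, trophozoites and schizonts were counted per 100 parasites on Giemsa smears, giving % maturation inhibition versus untreated control.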

Plasmodium falciparum [2] = test: Antimalarial activity against chloroquine-sensitive Plasmodium falciparum NF54 assessed as inhibition of schizont maturation at 50 ug/ml after 36-40 hrs relative to control; type: functional; set-up: scale not given: the % may be the effect or the level left; procedure, shortened: as §1
Plasmodium falciparum [3] = test: Antimalarial activity against chloroquine-sensitive Plasmodium falciparum NF54 assessed as inhibition of schizont maturation at 10 ug/ml after 36-40 hrs relative to control; type: functional; set-up: scale not given: the % may be the effect or the level left; procedure, shortened: as §1
Plasmodium falciparum [4] = test: Antimalarial activity against chloroquine-sensitive Plasmodium falciparum NF54 assessed as inhibition of schizont maturation at 2 ug/ml after 36-40 hrs relative to control; type: functional; set-up: scale not given: the % may be the effect or the level left; procedure, shortened: as §1
Plasmodium falciparum [5] = test: Antimalarial activity against chloroquine-resistant Plasmodium falciparum W2; type: functional, organism-based
Plasmodium falciparum [6] = test: Antimalarial activity against chloroquine-sensitive Plasmodium falciparum NF54 assessed as inhibition of schizont maturation at 0.50 ug/ml after 36-40 hrs relative to control; type: functional; set-up: scale not given: the % may be the effect or the level left
Plasmodium falciparum [7] = test: Antimalarial activity against chloroquine-sensitive Plasmodium falciparum NF54 assessed as inhibition of schizont maturation at 0.25 ug/ml after 36-40 hrs relative to control; type: functional; set-up: scale not given: the % may be the effect or the level left
Plasmodium falciparum [8] = test: Antimalarial activity against chloroquine-sensitive Plasmodium falciparum NF54 assessed as inhibition of schizont maturation at 0.125 ug/ml after 36-40 hrs relative to control; type: functional; set-up: scale not given: the % may be the effect or the level left
Plasmodium falciparum [9] = test: Antimalarial activity against chloroquine-sensitive Plasmodium falciparum NF54 assessed as inhibition of schizont maturation at 0.0625 ug/ml after 36-40 hrs relative to control; type: functional; set-up: scale not given: the % may be the effect or the level left
Plasmodium falciparum [10] = test: Antimalarial activity against chloroquine-sensitive Plasmodium falciparum NF54 assessed as inhibition of schizont maturation; type: functional; set-up: scale not given: the % may be the effect or the level left
Procedure, shortened: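 P. falciparum NF-54 was grown in RPMI 1640 with 25 mM HEPES, 1% sodium bicarbonate and 0.5% ALBUMAX-II. The assay used 3% haematocrit in medium with 10% FBS, with a DMSO stock (5 mg/mL) diluted in medium to five-fold dilutions. Duplicate wells were incubated at 37 °C in CO2 for 36–40 h, then Giemsa smears were read. MIC was the concentration fully blocking maturation to schizonts.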

Plasmodium falciparum [11] = test: Antimalarial activity against chloroquine-sensitive Plasmodium falciparum NF54 assessed as inhibition of schizont maturation at 0.4 ug/ml after 36-40 hrs relative to control; type: functional; set-up: scale not given: the % may be the effect or the level left; procedure, shortened: as §1
Plasmodium falciparum [12] = test: Antimalarial activity against chloroquine-sensitive Plasmodium falciparum NF54 assessed as inhibition of schizont maturation at 0.08 ug/ml after 36-40 hrs relative to control; type: functional; set-up: scale not given: the % may be the effect or the level left; procedure, shortened: as §1
Plasmodium yoelii [13] = test: Antimalarial activity against chloroquine-resistant Plasmodium yoelii N67 infected in Swiss mice (Mus musculus) assessed as suppression of parasitaemia at 50 mg/kg, intraperitoneal once daily for 4 consecutive days measured after 4 days; type: functional
Plasmodium yoelii [14] = test: Antimalarial activity against chloroquine-resistant Plasmodium yoelii N67 infected in Swiss mice (Mus musculus) assessed as suppression of parasitaemia at 50 mg/kg, intraperitoneal once daily for 4 consecutive days measured after 6 days; type: functional, organism-based; set-up: dose 50 mg/kg
Plasmodium yoelii [15] = test: Antimalarial activity against chloroquine-resistant Plasmodium yoelii N67 infected in Swiss mice (Mus musculus) assessed as mean survival time at 50 mg/kg, intraperitoneal once daily for 4 consecutive days; type: functional

| SMILES | Activity (Plasmodium falciparum [1]) | Activity (Plasmodium falciparum [2]) | Activity (Plasmodium falciparum [3]) | Activity (Plasmodium falciparum [4]) | Activity (Plasmodium falciparum [11]) | other results |
| --- | --- | --- | --- | --- | --- | --- |
| O=C(/C=C/c1cccc([N+](=O)[O-])c1)c1ccc(Nc2c3ccccc3nc3ccccc23)cc1 | 100% | 100% | 100% | 0% |  |  |
| CC(C)=CCc1cc(/C=C/C(=O)c2ccc(O)cc2O)ccc1O [LICOAGROCHALCONE A] |  |  |  |  |  | pIC50 (Plasmodium falciparum [5]): 4.99 |
| CCN(CC)CCCC(C)Nc1ccnc2cc(Cl)ccc12 (stereo not given) [CHLOROQUINE] |  |  |  |  |  | Activity (Plasmodium falciparum [6]): 100%; Activity (Plasmodium falciparum [7]): 100%; Activity (Plasmodium falciparum [8]): 97.1%; Activity (Plasmodium falciparum [9]): 74.3% |
| O=C(/C=C/c1ccc(Cl)cc1)c1ccc(Nc2c3ccccc3nc3ccccc23)cc1 | 100% | 100% | 100% | 0% |  |  |
| COc1cc(/C=C/C(=O)c2ccc(O)c(CC=C(C)C)c2O)ccc1O [CROTAORIXIN] |  |  |  |  |  | Activity (Plasmodium falciparum [10]): 100% |
| O=C(/C=C/C=C/c1ccccc1)c1ccc(Nc2c3ccccc3nc3ccccc23)cc1 | 100% | 100% | 100% | 64.3% | 0% |  |
| Cc1cccc(/C=C/C(=O)c2ccc(Nc3c4ccccc4nc4ccccc34)cc2)c1 | 100% | 100% | 100% | 0% |  |  |
| COc1ccc(/C=C/C(=O)c2ccc(Nc3c4ccccc4nc4ccccc34)cc2)cc1 | 100% | 100% | 100% | 85.7% | 71.4% | Activity (Plasmodium falciparum [12]): 14.3%; Activity (Plasmodium yoelii [13]): inactive; Activity (Plasmodium yoelii [14]): inactive; Survival (Plasmodium yoelii [15]): 10.67 days |
| COc1cc(/C=C/C(=O)c2ccc(Nc3c4ccccc4nc4ccccc34)cc2)cc(OC)c1OC | 100% | 100% | 100% | 57.1% | 5.7% |  |
| COc1ccc(/C=C/C(=O)c2cccc(Nc3c4ccccc4nc4ccccc34)c2)cc1 | 100% | 100% | 100% | 71.4% | 7.1% | Activity (Plasmodium yoelii [13]): 6.22%; Activity (Plasmodium yoelii [14]): inactive; Survival (Plasmodium yoelii [15]): 15.2 days |
| Cc1ccc(/C=C/C(=O)c2ccc(Nc3c4ccccc4nc4ccccc34)cc2)cc1 | 100% | 100% | 100% | 42.8% |  |  |
| O=C(/C=C/c1ccc(Cl)cc1)c1cccc(Nc2c3ccccc3nc3ccccc23)c1 | 100% | 100% | 100% | 0% |  |  |
| O=C(/C=C/c1ccccc1)c1ccc(Nc2c3ccccc3nc3ccccc23)cc1 | 100% | 100% | 100% | 42.8% |  |  |
| O=C(/C=C/c1ccccc1)c1cccc(Nc2c3ccccc3nc3ccccc23)c1 | 100% | 100% | 100% | 97.1% | 4.3% | Activity (Plasmodium yoelii [13]): inactive; Activity (Plasmodium yoelii [14]): inactive; Survival (Plasmodium yoelii [15]): 15.5 days |

From ChEMBL document CHEMBL1154756, “Synthesis of new chalcone derivatives containing acridinyl moiety with potential antimalarial activity” (Eur J Med Chem, 2010)
